This note sets out measurements from ChEMBL document CHEMBL3826973, “Binding characterization, synthesis and biological evaluation of RXRα antagonists targeting the coactivator binding site” (Bioorg Med Chem Lett, 2016).

The inhibition is the share of the control response that was lost under treatment. For orientation: Kd means a measure of binding affinity in units of concentration. Read a high Kd as lower affinity. A word on the IC50: it is the point on the concentration scale where inhibition reaches its midpoint. Lower therefore signals greater potency in that assay.

Structures are written as SMILES. The source made the active and inactive calls. The rule behind the calls is not given here.

Assay [1] has as its target T1, Retinoic acid receptor RXR-alpha (Homo sapiens) (UniProt P19793).
T1 sequence (whole entry): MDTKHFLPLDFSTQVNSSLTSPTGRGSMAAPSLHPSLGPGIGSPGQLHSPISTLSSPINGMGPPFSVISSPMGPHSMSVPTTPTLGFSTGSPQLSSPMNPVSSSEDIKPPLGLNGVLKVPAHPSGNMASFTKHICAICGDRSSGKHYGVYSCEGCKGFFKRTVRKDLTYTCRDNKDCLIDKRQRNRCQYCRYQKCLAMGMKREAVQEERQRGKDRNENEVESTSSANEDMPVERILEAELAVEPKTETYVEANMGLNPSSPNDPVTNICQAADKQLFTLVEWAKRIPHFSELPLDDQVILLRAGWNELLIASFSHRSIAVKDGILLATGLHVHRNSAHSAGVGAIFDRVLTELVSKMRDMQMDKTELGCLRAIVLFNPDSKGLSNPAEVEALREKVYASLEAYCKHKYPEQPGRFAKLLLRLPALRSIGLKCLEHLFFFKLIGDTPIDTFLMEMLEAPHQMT
Description: Antagonist activity at RXRalpha (unknown origin) expressed in HEK293T cells assessed as inhibition of receptor transactivation at 10 uM after 12 hrs in presence of 9-cis-RA by luciferase reporter gene assay relative to control. The following applies: HEK-293T. It is filed as cell-based. A digest of the protocol: (§1)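 HEK-293T cells cotransfected with pG5-Luc reporter and an RXRα expression vector. Cells were treated with 9-cis-RA (10^-7 M) plus test compound for 12 h, and luciferase activity was read. The assay was run either as a single-concentration screen scored as % inhibition or at the indicated concentrations for dose-response.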
For orientation: In a reporter assay the amount or activity of a reporter protein is the signal.

Assay [2] addresses T2, Retinoic acid receptor RXR-alpha (Homo sapiens, UniProt P19793).
T2 sequence (P19793 whole entry): T1 sequence (whole entry)
Description: Binding affinity to RXRalpha-LBD (unknown origin) measured up to 300 sec by surface plasma resonance method. A digest of the protocol:
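Surface plasmon resonance with the RXRα ligand-binding domain as the binding partner; affinity expressed as a dissociation constant (Kd).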

In assay [3] the target is T2, Retinoic acid receptor RXR-alpha.
In assay [4] the target is T1, Retinoic acid receptor RXR-alpha (Homo sapiens). The note with it: HepG2, 20 ug/ml.
Assay [5] is described as follows: Binding affinity to RXRalpha-LBD E453A mutant (unknown origin) measured up to 300 sec by surface plasma resonance method. Also on record: species or system Homo sapiens.
Another assay is filed under the species Homo sapiens. Description: Ratio of Kd for RXRalpha-LBD E453A mutant (unknown origin) to Kd for RXRalpha-LBD (unknown origin).
Assay [6] has as its target T1, Retinoic acid receptor RXR-alpha (Homo sapiens). Description: Binding affinity to RXRalpha-LBD (unknown origin) at 10 uM measured up to 201 sec in presence of 9-cis-RA by surface plasma resonance method.
For assay [7] the target is unchanged. Description: Antagonist activity at RXRalpha (unknown origin) expressed in HEK293T cells assessed as inhibition of receptor transactivation at 10 to 30 uM after 12 hrs in presence of 9-cis-RA by luciferase reporter gene assay. Format: cell-based. The note with it: HEK-293T. A digest of the protocol: as §1
Assay [8] shares this target. Description: Binding affinity to RXRalpha-LBD (unknown origin) at 0.01 to 5 uM measured up to 260 sec by surface plasma resonance method.

For the molecule `CCN(CC)c1ccc(/C=N/NC(=O)CSc2nc3ccccc3o2)c(OC)c1`, in assay [1], the inhibition was 17.9%.
Still for that read-out and setting: for `O=C(CSc1nc2ccccc2o1)N/N=C/c1ccc(O)c(O)c1O` the value was 24.3%.
The same measure, in the same setting: to `O=C(CSc1nc2ccccc2o1)N/N=C/c1cccc(O)c1` belongs 16.2%.
As to `CCN(CC)c1ccc(/C=N/NC(=O)CSc2nc3ccccc3o2)c(O)c1` (mixture of isomers), in assay [1], the inhibition was found to be 74.1%. The same molecule returned a Kd in [2] of 910 nM. The IC50 in [3] is 2810 nM. Also, in assay [4], the inhibition result was “Active”.
Turning to `CCN(CC)c1ccc(/C=N/NC(=O)CSc2nc3ccccc3o2)cc1`, the inhibition in assay [1] is 19.3%.
In [5], `Cc1cc(=O)oc2c(/C=N/NC(=O)CSc3nc4ccccc4s3)c(O)ccc12` gave a Kd of 3610 nM. For the same molecule, the Ratio in the assay filed under Homo sapiens was determined as 10. In assay [6], the result was Active.
In the case of `O=C(CSc1nc2ccccc2o1)N/N=C/c1ccccc1F`, in assay [1], the inhibition came to 13%.
On the same count and under the same terms, for `O=C(CSc1nc2ccccc2o1)N/N=C/c1ccc(O)cc1O` the value was 25.2%; for `O=C(CSc1nc2ccccc2o1)N/N=C/c1cccc(O)c1O`, 39.6%.
On the same count and under the same terms, for `COc1ccc(/C=N/NC(=O)CSc2nc3ccccc3o2)c(O)c1` the value was 57.3%; for `O=C(CSc1nc2ccccc2o1)N/N=C/c1ccc([N+](=O)[O-])cc1`, 12.7%.
Regarding `O=C(CSc1nc2ccccc2o1)N/N=C/c1ccc(F)cc1O`, the inhibition in assay [1] is 33.2%.
Regarding `COc1ccc2c(C)cc(=O)oc2c1/C=N/NC(=O)CSc1nc2ccccc2s1` (mixture of isomers), the inhibition entry in assay [7] is “inactive”. The outcome in assay [8] was inactive.
As to `O=C(CSc1nc2ccccc2o1)N/N=C/c1ccc(OCc2ccccc2)cc1`, the inhibition in assay [1] came to 3.7%.
The same measure, in the same setting: for `Cc1cccc(/C=N/NC(=O)CSc2nc3ccccc3o2)c1` the value was 47.9%; for `O=C(CSc1nc2ccccc2o1)N/N=C/c1cccc(F)c1`, 13.8%; for `O=C(CSc1nc2ccccc2o1)N/N=C/c1ccc(OCc2ccccc2)cc1O`, 43.9%.
